Source: ChEMBL document CHEMBL2016575, “The chemical synthesis of metabolically stabilized 2-OMe-LPA analogues and preliminary studies of their inhibitory activity toward autotaxin” (Bioorg Med Chem Lett, 2012)

Legend:
[1] = Metabolic stability of the compound assessed as reduction in dephosphorylation at […] after 24 hrs by phosphomolybdate blue assay in presence of bovine intestinal mucosal alkaline phosphatase; assay type: ADME; settings: cattle, isolated protein
In short: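 Substrate incubated with the phosphatase at 37 °C for 24 h. Dephosphorylation is followed by quantifying liberated inorganic phosphate with a modified phosphomolybdate blue assay.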

Autotaxin [2] = molecular target: T1, Autotaxin (Homo sapiens, UniProt Q13822); assay: Inhibition of human recombinant autotaxin expressed in insect Sf9 cells using FS-3 as substrate preincubated for 10 mins prior substrate addition measured up to 60 mins by FRET-based analysis
Autotaxin [3] = molecular target: T1, Autotaxin; assay: Inhibition of human recombinant autotaxin expressed in insect Sf9 cells using FS-3 as substrate at 1 uM preincubated for 10 mins prior substrate addition measured up to 60 mins by FRET-based analysis

Row | Stability [1] | IC50 (Autotaxin [2]) [nM] | inhibition (Autotaxin [3]) [%] | SMILES
1 | Unstable | – | – | CCCCCCCC/C=C\CCCCCCCC(=O)OC[C@@H](O)COP(=O)(O)O [LYSOPHOSPHATIDIC ACID]
2 | – | 1200 | 45.5 | CCCCCCCCCCCC(=O)OCC(COP(=O)(O)O)OC (stereo not given)
3 | Stable | 220 | 81.3 | CCCCCCCC/C=C\CCCCCCCC(=O)OCC(COP(=O)(O)O)OC (stereo not given)
4 | Stable | 170 | 86.1 | CCCCCCCCCCCCCCCCCC(=O)OC[C@@H](O)CC(Br)P(=O)(O)O (stereo not given in full)
5 | – | 1010 | 49.7 | CCCCCCCCCCCCCCCCCC(=O)OCC(COP(=O)(O)O)OC (stereo not given)
6 | – | 361 | 74.5 | CCCCCCCCCCCCCCCC(=O)OCC(COP(=O)(O)O)OC (stereo not given)
7 | – | 704 | 57.7 | CCCCCCCCCCCCCC(=O)OCC(COP(=O)(O)O)OC (stereo not given)

Row | SMILES | Stability [1] | IC50 (Autotaxin [2]) [nM] | inhibition (Autotaxin [3]) [%]
8 | CCCCCCCC/C=C\CCCCCCCC(=O)OCC(COP(=O)(O)S)OC (stereo not given) | – | 356 | 77.8
9 | CCCCCCCCCCCCCC(=O)OCC(COP(=O)(O)S)OC (stereo not given) | – | 596 | 62.3
10 | CCCCCCCCCCCC(=O)OCC(COP(=O)(O)S)OC (stereo not given) | – | 2410 | 36.7
11 | CCCCCCCCCCCCCCCC(=O)OCC(COP(=O)(O)S)OC (stereo not given) | – | 512 | 64.7
12 | CCCCCCCCCCCCCCCCCC(=O)OCC(COP(=O)(O)S)OC (stereo not given) | – | 2420 | 35.5
